Active and inactive are the calls of the source. The calls are words filed in the database; no cut-off is given here.
Assays:
[1] = target: T1, Beta-secretase 2 (Homo sapiens, UniProt Q9Y5Z0); assay: Inhibition of recombinant BACE2 (unknown origin) using FAM-SEVNLDAEFK-TAMRA as substrate incubated for 30 mins prior to substrate addition by fluorimetric analysis
T1 sequence (Q9Y5Z0 whole entry): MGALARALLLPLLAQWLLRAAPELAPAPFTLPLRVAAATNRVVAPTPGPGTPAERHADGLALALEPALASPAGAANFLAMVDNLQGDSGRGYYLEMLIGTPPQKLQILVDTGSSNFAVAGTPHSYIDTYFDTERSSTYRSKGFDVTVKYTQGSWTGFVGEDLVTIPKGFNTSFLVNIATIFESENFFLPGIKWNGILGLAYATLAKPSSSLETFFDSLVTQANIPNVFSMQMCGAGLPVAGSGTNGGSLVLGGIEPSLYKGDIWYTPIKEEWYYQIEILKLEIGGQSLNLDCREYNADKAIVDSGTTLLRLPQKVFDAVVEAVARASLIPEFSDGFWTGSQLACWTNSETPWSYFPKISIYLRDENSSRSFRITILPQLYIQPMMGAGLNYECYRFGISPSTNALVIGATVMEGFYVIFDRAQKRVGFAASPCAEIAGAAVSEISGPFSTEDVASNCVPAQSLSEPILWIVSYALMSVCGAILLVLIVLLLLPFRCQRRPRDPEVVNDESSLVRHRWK

[2] = Cytotoxicity against HEK293 cells assessed as cell viability at 100 uM after 24 hrs by MTT assay relative to control; type: cell-based; settings: human, read-out: Activity
Summary of the method: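 MTT viability read-out on mammalian cells after 24-hour exposure to 100 µM compound; viable cells expressed as percentage remaining relative to control; mean ± SEM, n ≥ 3.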

[3] = target: T2, Beta-secretase 1 (Homo sapiens, UniProt P56817); assay: Inhibition of recombinant BACE1 (unknown origin) using FAM-SEVNLDAEFK-TAMRA as substrate incubated for 30 mins prior to substrate addition by fluorimetric analysis
[4] = organism: Homo sapiens; assay: Selectivity ratio of IC50 for recombinant BACE2 (unknown origin) to IC50 of recombinant BACE1 (unknown origin)
[5] = target: T2, Beta-secretase 1; assay: Inhibition of recombinant BACE1 (unknown origin) using FAM-SEVNLDAEFK-TAMRA as substrate at 100 uM incubated for 30 mins prior to substrate addition by fluorimetric analysis relative to control
[6] = target: T2, Beta-secretase 1; assay: Inhibition of BACE1 (unknown origin) expressed in HEK293 cells coexpressing N-terminal […] APP assessed as decrease in sAPPbeta level at 100 uM after 24 hrs by Western blotting analysis; type: cell-based
Summary of the method: (§1)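 HEK 293 cells over-expressing BACE1 were exposed to compound at 100 µM for 24 hours. Conditioned media were western blotted for sAPPα and sAPPβ, with sAPPβ detected by antibody 1A9. Levels were compared with control.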

[7] = tested on: HEK293; assay: Effect on sAPPalpha level in HEK293 cells coexpressing N-terminal […] APP at 100 uM after 24 hrs by Western blotting analysis; type: functional, Homo sapiens; summary of the method: as §1
[8] = target: T2, Beta-secretase 1; assay: Inhibition of BACE1 (unknown origin) -mediated sAP-APP production expressed in HEK293 cells coexpressing N-terminal […] APP at 100 uM after 24 hrs by spectrophotometric analysis; type: cell-based
Summary of the method: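 HEK 293 cells stably expressing BACE1 plus wild-type human APP carrying an N-terminal alkaline phosphatase tag (AP-APP) were incubated with compound. Release of sAP-APP into conditioned media was quantified as alkaline phosphatase activity and expressed as percentage of the matched control.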

T2 sequence (P56817 whole entry): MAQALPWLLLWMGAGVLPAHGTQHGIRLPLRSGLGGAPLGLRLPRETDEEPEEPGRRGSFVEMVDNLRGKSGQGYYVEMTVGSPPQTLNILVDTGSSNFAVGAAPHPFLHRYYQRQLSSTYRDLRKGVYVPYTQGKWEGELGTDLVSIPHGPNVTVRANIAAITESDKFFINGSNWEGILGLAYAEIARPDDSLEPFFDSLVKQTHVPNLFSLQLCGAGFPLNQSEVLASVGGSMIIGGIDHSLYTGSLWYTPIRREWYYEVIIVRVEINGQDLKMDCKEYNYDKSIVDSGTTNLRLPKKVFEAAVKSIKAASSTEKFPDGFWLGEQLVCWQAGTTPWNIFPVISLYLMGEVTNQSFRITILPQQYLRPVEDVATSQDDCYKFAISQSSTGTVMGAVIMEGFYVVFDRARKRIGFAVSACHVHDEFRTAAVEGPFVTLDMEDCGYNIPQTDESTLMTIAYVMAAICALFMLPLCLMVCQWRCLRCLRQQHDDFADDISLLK

Structure (SMILES) | IC50 [1] [µM] | viability at 24 h, 100 µM [2] [%] | IC50 ([3]; read-out: IC50) [µM] | Ratio IC50 [4] | inhibition [5] | other results
NCc1ccc(CNC(=O)Cc2ccc(-c3cccc(C(F)(F)F)c3)cc2)cc1 | 319 | 46 | 58.9 | 2 | 60.7% | 
COc1ccc(CNC(=O)Cc2ccc(-c3ccccc3)cc2)cc1 |  | 82 |  |  | inactive | inhibition [3]: inactive
O=C(Cc1ccc(-c2ccccc2)cc1)NCc1ccc(CN2Cc3ccccc3C2)cc1 | > 1000 | 80 | 63.3 | 2 | 70.1% | inhibition [6]: 33%; Activity [7]: 10%; inhibition [8]: 21.7%
C[C@@H](C(=O)NCc1ccc(CN)cc1)c1ccc(-c2ccccc2)c(F)c1 | 194 | 18 | 85.7 | 2 | 55.5% | 
O=C(Cc1ccc(-c2cc(C(F)(F)F)cc(C(F)(F)F)c2)cc1)NCc1ccccc1 |  | 76 |  |  |  | IC50 [3]: Not Active
O=C(Cc1ccc(-c2ccccc2)cc1)NCc1ccc(CN2CCCC2)cc1 |  | 24 | > 100 |  | 24.4% | 
NCc1ccc(CNC(=O)Cc2ccc(-c3ccccc3)cc2)cc1 | > 1000 | 42 | 323 | 2 | 35.6% | 
CC(C(=O)NCc1ccc(CN)cc1)c1ccc(-c2ccccc2)c(F)c1 (stereo unspecified) | 207 | 11 | 77.1 | 2 | 51.7% | 
CCN(CC)Cc1ccc(CNC(=O)Cc2ccc(-c3ccccc3)cc2)cc1 |  | 38 | > 100 |  | 34.4% | 
O=C(Cc1ccc(-c2ccccc2)cc1)Nc1ccc(Br)cc1 |  |  |  |  | inactive | 
O=C(Cc1ccc(-c2ccccc2)cc1)NCCc1c[nH]c2ccccc12 |  |  |  |  | inactive | 
CC[N+](CC)(CC)Cc1ccc(CNC(=O)Cc2ccc(-c3ccccc3)cc2)cc1 |  | 40 | > 100 |  | 44.1% | 
NCc1ccc(CNC(=O)Cc2ccc(-c3ccc(O)cc3)cc2)cc1 |  |  | > 100 |  | 41.3% | 
NCc1ccc(CNC(=O)Cc2ccc(-c3c(F)c(F)c(F)c(F)c3F)cc2)cc1 | 246 | 68 | 101 | 2 | 51.8% | inhibition [6]: Active; Activity ([7]; Homo sapiens): inactive; inhibition [8]: 39.4%
O=C(Cc1ccc(-c2ccccc2)cc1)NCc1ccccc1 |  | 93 |  |  | 15.2% | inhibition [3]: inactive
NCc1ccc(CNC(=O)C(Cc2ccccc2)c2ccc(-c3ccccc3)cc2)cc1 (stereo unspecified) | 21 | 15 | 26.9 |  | 102% | 
NCc1ccc(CNC(=O)Cc2ccc(-c3ccccc3)cc2O)cc1 |  | 18 | > 100 |  | 42.5% | 
O=C(Cc1ccc(-c2cccc(C(F)(F)F)c2)cc1)NCc1ccccc1 |  | 27 |  |  |  | IC50 [3]: Not Active
COc1ccc(NC(=O)Cc2ccc(-c3ccccc3)cc2)cc1 |  |  |  |  | inactive | 
CC(C)C(C(=O)NCc1ccc(CN)cc1)c1ccc(-c2ccccc2)cc1 (stereo unspecified) | 100 | 50 | 33.5 | 2 | 66.1% | 
NCc1ccc(CNC(=O)Cc2ccc(-c3ccccc3)c(O)c2)cc1 |  | 50 | > 100 |  | 28.1% | 
O=C(Cc1ccc(-c2c(F)c(F)c(F)c(F)c2F)cc1)NCc1ccccc1 |  | 61 |  |  |  | IC50 [3]: Not Active
NCc1ccc(CNC(=O)Cc2ccc(-c3cc(C(F)(F)F)cc(C(F)(F)F)c3)cc2)cc1 | 33.2 | 8 | 63.9 |  | 80.6% | 

Reference: ChEMBL document CHEMBL2321672, “Discovery of biphenylacetamide-derived inhibitors of BACE1 using de novo structure-based molecular design” (J Med Chem, 2013)
